Data taken from publication PMC12799549 (Drug Metabolism and Disposition, 2025).
Read-outs that look alike come from different tables or passages of the source. Marks after values point to notes of the source that are not given here.

Key:
HEK293 cells = test: MTT cell viability, HEK293; format: cell-based, human; details: for % resistant: plateau of biphasic curve fit, mean ± SEM; for concentration required to impact the remaining (resistant) cells: biphasic viability profile
Method in brief: (§1)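 Cells seeded at 1.1 × 10^5/well in complete medium; 1 h later, medium with a range of test compound concentrations added for 48 h at 37 °C, 5% CO2. Vehicle is DMSO-only medium (100%), and compound medium without cells is background (0%). MTT 1 mg/mL in Dulbecco's PBS for 90 min; formazan dissolved in DMSO, A570. Biphasic curves fitted to a 2-site model: plateau gives % resistant, with a LogEC50 per phase. n = 5.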

E1E2KO cells = test: MTT cell viability, E1E2KO; format: cell-based, human; details: 48 h; for % resistant: E1E2KO, plateau of biphasic curve fit; for EC50: Homo sapiens
Method in brief: as §1

ENT2KO cells = test: MTT cell viability, ENT2KO; format: cell-based, human; details: 48 h; for % resistant: plateau of biphasic curve fit
Method in brief: as §1

ENT1KO cells = test: MTT cell viability, ENT1KO; format: cell-based, human; details: 48 h; for % resistant: ENT1KO, plateau of biphasic curve fit; for EC50: Homo sapiens
Method in brief: as §1

ENT2 [1] = biological target: T1, ENT2 (Homo sapiens, UniProt Q14542); test: Inhibition of [3H]2-chloroadenosine uptake in ENT1KO cells; format: cell-based
T1 sequence (Q14542 1-456): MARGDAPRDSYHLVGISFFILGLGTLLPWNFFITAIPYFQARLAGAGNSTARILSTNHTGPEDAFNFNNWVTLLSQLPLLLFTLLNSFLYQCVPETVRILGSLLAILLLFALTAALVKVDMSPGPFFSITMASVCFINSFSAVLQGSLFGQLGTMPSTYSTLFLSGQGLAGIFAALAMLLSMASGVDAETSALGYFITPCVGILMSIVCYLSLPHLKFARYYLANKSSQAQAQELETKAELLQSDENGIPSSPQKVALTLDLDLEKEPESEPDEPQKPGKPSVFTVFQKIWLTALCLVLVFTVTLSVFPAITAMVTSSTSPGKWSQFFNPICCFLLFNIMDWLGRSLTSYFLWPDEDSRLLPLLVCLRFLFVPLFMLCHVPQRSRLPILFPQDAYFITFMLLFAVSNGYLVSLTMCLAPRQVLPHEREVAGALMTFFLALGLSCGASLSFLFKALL

ENT1 and ENT2 = format: cell-based, human; details: HEK293 cells; 10 μM substrate, 15 s uptake; printed as logIC50 (negative)
ENT1 [2] = biological target: T2, ENT1 (Homo sapiens, UniProt Q99808); test: Inhibition of [3H]2-chloroadenosine uptake in ENT2KO cells; format: cell-based; details: comparison of ENT2KO cells (ENT1) with ENT1KO cells (ENT2)
T2 sequence (Q99808 1-456): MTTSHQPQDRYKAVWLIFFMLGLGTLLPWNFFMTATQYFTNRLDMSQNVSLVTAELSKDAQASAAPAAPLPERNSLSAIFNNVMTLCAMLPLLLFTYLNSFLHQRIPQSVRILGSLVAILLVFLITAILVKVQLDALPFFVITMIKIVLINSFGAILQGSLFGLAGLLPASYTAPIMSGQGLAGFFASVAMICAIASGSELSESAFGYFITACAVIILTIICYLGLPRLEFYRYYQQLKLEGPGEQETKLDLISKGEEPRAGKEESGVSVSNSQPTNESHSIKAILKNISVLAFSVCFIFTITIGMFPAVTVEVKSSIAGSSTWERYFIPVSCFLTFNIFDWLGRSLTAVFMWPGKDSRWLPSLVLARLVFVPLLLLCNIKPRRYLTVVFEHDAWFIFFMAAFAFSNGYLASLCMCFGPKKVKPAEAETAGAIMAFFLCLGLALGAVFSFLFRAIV

ENT1 [3] = biological target: T2, ENT1; test: [3H]2-chloroadenosine transport kinetics, ENT1-mediated uptake; format: cell-based; details: for Vmax of ENT1-mediated uptake: 10 s uptake
Method in brief: (§2)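 Trypsin/EDTA-detached cells were suspended in sodium-free N-methylglucamine buffer, pH 7.4, with 0.1% DMSO, 100 nM NBMPR or 5 mM adenosine, 15 min at room temperature. Uptake of varied [3H]2-chloroadenosine ran 10 s and was stopped by spinning through silicone:mineral oil; NaOH-digested pellets were scintillation-counted. Cell volume came from [3H]-water. ENT2 = NBMPR minus adenosine condition; ENT1 = mediated minus ENT2. Michaelis-Menten Km/Vmax; 5 experiments, duplicate.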

ENT2 [4] = biological target: T1, ENT2; test: [3H]2-chloroadenosine transport kinetics, ENT2-mediated uptake; format: cell-based
Method in brief: as §2

[5] = read-out: LogEC50-1 (converted)
[6] = read-out: LogEC50-2 (converted)

Compound: O=c1[nH]cc(F)c(=O)[nH]1 [5-fluorouracil]
- % resistant (HEK293 cells; 48 h, n = 5): Monophasic
- % resistant (E1E2KO cells): 48 ± 10%
- EC50 (E1E2KO cells; [5]): 7.76 µM
- EC50 (E1E2KO cells; [6]): 1070 µM
- % resistant (ENT2KO cells): Monophasic
- % resistant (ENT1KO cells): Monophasic
- EC50 (ENT1KO cells; [5]): 8.51 µM

Compound: Sc1ncnc2nc[nH]c12 [6-mercaptopurine]
- concentration required to impact the remaining (resistant) cells (HEK293 cells): > 300 µM
- % resistant (E1E2KO cells): 70 ± 4 ^b %
- EC50 (E1E2KO cells; [5]): 26.3 µM
- % resistant (ENT2KO cells): 41 ± 3%
- % resistant (ENT1KO cells): 66 ± 4 ^b %
- EC50 (ENT1KO cells; [5]): 2.95 µM

Compound: Nc1nc2nc[nH]c2c(=S)[nH]1 [6-thioguanine]
- concentration required to impact the remaining (resistant) cells (HEK293 cells): > 300 µM
- % resistant (E1E2KO cells): Monophasic
- EC50 (E1E2KO cells; [5]): 77.6 µM
- % resistant (ENT2KO cells): 25 ± 5%
- % resistant (ENT1KO cells): 10 ± 3%
- EC50 (ENT1KO cells; [5]): 1.7 µM

Compound: Nc1nc(Cl)nc2c1ncn2[C@H]1C[C@H](O)[C@@H](CO)O1 [Cladribine, cladribine]
- LogEC50-1 (HEK293 cells; 48 h, high affinity phase, given as logEC50 (negative)): −5.11 ± 0.07
- % resistant (HEK293 cells; 48 h, n = 5): Monophasic
- % resistant (E1E2KO cells): Monophasic
- EC50 (E1E2KO cells; [5]): 16.6 µM
- LogEC50-1 (ENT2KO cells; high affinity phase, given as logEC50 (negative)): −4.51 ± 0.07 ^b
- % resistant (ENT2KO cells): Monophasic
- % resistant (ENT1KO cells): Monophasic
- EC50 (ENT1KO cells; [5]): 3.98 µM

Compound: Nc1nc(Cl)nc2c1ncn2[C@@H]1O[C@H](CO)[C@@H](O)[C@@H]1F [Clofarabine, clofarabine]
- % resistant (HEK293 cells; 48 h, n = 5): 21 ± 2%
- % resistant (HEK293 cells; 48 h, n = 5, listed as clofarabine): approximately 20%
- concentration required to impact the remaining (resistant) cells (HEK293 cells): > 300 µM
- Ki (ENT2 [1]): 75 ± 49 µM
- % resistant (E1E2KO cells): Monophasic
- EC50 (E1E2KO cells; [5]): 138 µM
- sensitivity of ENT2KO cells to the drug (ENT2KO cells): almost completely resistant
- % resistant (ENT2KO cells): 70 ± 3 ^b %
- % resistant (ENT1KO cells): 6 ± 2 ^b %
- EC50 (ENT1KO cells; [5]): 0.174 µM

Compound: Nc1ccn([C@@H]2O[C@H](CO)[C@@H](O)[C@@H]2O)c(=O)n1 [Cytarabine, cytarabine]
- % resistant (HEK293 cells; 48 h, n = 5): 51 ± 2%
- concentration required to impact the remaining (resistant) cells (HEK293 cells): > 300 µM
- % resistant (E1E2KO cells): Monophasic
- EC50 (E1E2KO cells; [6]): 11200 µM
- sensitivity of ENT2KO cells to the drug (ENT2KO cells): almost completely resistant
- % resistant (ENT2KO cells): Monophasic
- % resistant (ENT1KO cells): 37 ± 3 ^b %
- EC50 (ENT1KO cells; [5]): 2.34 µM
- EC50 (ENT1KO cells; [6]): 4570 µM

Compound: OCCN(CCO)c1nc(N2CCCCC2)c2nc(N(CCO)CCO)nc(N3CCCCC3)c2n1 [DY, Dipyridamole]
- IC50 (ENT2 [1]): 0.501 µM
- logIC50, monophasic inhibition of [3H]2-chloroadenosine uptake (ENT1 and ENT2): −6.6 ±.01 M

Compound: COc1cc(C(=O)OCCCN2CCCN(CCCOC(=O)c3cc(OC)c(OC)c(OC)c3)CC2)cc(OC)c1OC [Dilazep, dilazep]
- IC50 (ENT2 [1]): 6.31 µM

Compound: Nc1ccn([C@@H]2O[C@H](CO)[C@@H](O)C2(F)F)c(=O)n1 [Gemcitabine, gemcitabine]
- % resistant (HEK293 cells; 48 h, n = 5): 33 ± 4%
- concentration required to impact the remaining (resistant) cells (HEK293 cells): > 300 µM
- % resistant (E1E2KO cells): Monophasic
- EC50 (E1E2KO cells; [6]): 1820 µM
- sensitivity of ENT2KO cells to the drug (ENT2KO cells): almost completely resistant
- % resistant (ENT2KO cells): 76 ± 3 ^b %
- % resistant (ENT1KO cells): 14 ± 2 ^b %
- EC50 (ENT1KO cells; [5]): 0.0427 µM
- EC50 (ENT1KO cells; [6]): 468 µM

Compound: Nc1nc2c(ncn2[C@@H]2O[C@H](CO)[C@@H](O)[C@H]2O)c(=O)[nH]1 [Guanosine, guanosine]
- relative affinity for ENT1 versus ENT2 (ENT1 [2]): significantly higher affinity for ENT1 over ENT2

Compound: O=[N+]([O-])c1ccc(CSc2ncnc3c2ncn3[C@@H]2O[C@H](CO)[C@@H](O)[C@H]2O)cc1 [NBMPR, nitrobenzylmercaptopurine riboside (nitrobenzylthioinosine)]
- concentration required to obtain any inhibition of [3H]2-chloroadenosine uptake (ENT2 [1]; ENT1KO cells): > 1 µM
- logIC50, inhibition of [3H]2-chloroadenosine uptake (ENT2 [1]; ENT1KO cells, 10 μM substrate, 15 s uptake, printed as logIC50 (negative)): ~−5.5 ± 0.1 M

Compound: Nc1ncnc2c1ncn2[C@@H]1O[C@H](CO)[C@@H](O)[C@@H]1O [Vidarabine]
- Ki (ENT2 [1]): 60 ± 24 µM

Compound: [3H]c1nc2c(N)nc(Cl)nc2n1[C@@H]1O[C@H](CO)[C@@H](O)[C@H]1O [[^3H]2-chloroadenosine, [8-^3H]2-Chloroadenosine]
- ENT1-mediated uptake (ENT1 [3]; E1E2KO cells): no ENT1-mediated or ENT2-mediated uptake
- Vmax of ENT1-mediated uptake (ENT1 [3]; ENT2KO cells): 4.8 ± 0.6 pmol/μL per second
- Vmax of ENT1-mediated uptake (ENT1 [3]; HEK293 cells): 3.2 ± 0.3 pmol/μL per second
- ENT2-mediated uptake (ENT2 [4]; E1E2KO cells): no ENT1-mediated or ENT2-mediated uptake
- ENT2-mediated uptake (ENT2 [4]; ENT2KO cells): no detectable ENT2-mediated uptake
